Data published in ChEMBL document CHEMBL4411315, “Discovery of Novel Dual Histone Deacetylase and Mammalian Target of Rapamycin Target Inhibitors as a Promising Strategy for Cancer Therapy” (J Med Chem, 2019).

Experiments:
MV4-11 [1] = assay: Cell cycle arrest in human MV4-11 cells assessed as accumulation at G2/M phase at 2.5 nM after 24 hrs by propidium iodide/RNase staining-based FACS analysis (reference value: 18.79%); format: functional
MV4-11 [2] = assay: Induction of apoptosis in human MV4-11 cells assessed as necrotic cells at 20 nM after 48 hrs by Annexin V-FITC/propidium iodide staining-based flow cytometric analysis (reference value: 0.17%); format: functional
MM1.S [3] = assay: Cell cycle arrest in human MM1S cells assessed as accumulation at S phase at 5 nM after 24 hrs by propidium iodide/RNase staining-based FACS analysis (reference value: 24.49%); format: functional
MV4-11 [4] = assay: Induction of apoptosis in human MV4-11 cells assessed as early apoptotic cells at 80 nM after 48 hrs by Annexin V-FITC/propidium iodide staining-based flow cytometric analysis (reference value: 10.7%); format: functional
MV4-11 [5] = assay: Induction of apoptosis in human MV4-11 cells assessed as viable cells at 80 nM after 48 hrs by Annexin V-FITC/propidium iodide staining-based flow cytometric analysis (reference value: 84.1%); format: functional; conditions: MV4-11, 48 h, read-out: Activity
[6] = Toxicity against NOD/SCID mouse xenografted with human MM1S cells assessed as mouse survival at 10 mg/kg, iv administered every 2 days for 5 days; format: organism-based; conditions: in vivo
How it was run: (§1)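 Female NOD/SCID mice, 5-6 weeks old, received 10^7 MM1S cells in 100 μL serum-free RPMI 1640 s.c. into the right flank. At 100-200 mm3 tumours they were randomised, 6 mice per group. Tumours were measured by caliper every 2 days. At the end, tumours were excised and weighed. Survivors are reported per group.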

MM1.S [7] = assay: Cell cycle arrest in human MM1S cells assessed as accumulation at S phase at 2.5 nM after 24 hrs by propidium iodide/RNase staining-based FACS analysis (reference value: 24.49%); format: functional
[8] = Toxicity against NOD/SCID mouse xenografted with human MM1S cells assessed as mouse survival at 20 mg/kg, iv administered every 2 days for 5 days; format: organism-based; conditions: in vivo; how it was run: as §1
MM1.S [9] = assay: Induction of apoptosis in human MM1S cells assessed as viable cells at 160 nM after 48 hrs by Annexin V-FITC/propidium iodide staining-based flow cytometric analysis (reference value: 98.9%); format: functional; conditions: read-out: Activity
[10] = Toxicity against NOD/SCID mouse xenografted with human MM1S cells assessed as effect on body weight at 20 mg/kg, iv administered every 2 days for 5 days; format: organism-based; conditions: in vivo; how it was run: as §1

With `C[C@@H]1CN(C(=O)Nc2ccc(-c3nc(N4CCOCC4)c4cnn(CCCCCCC(=O)NO)c4n3)cc2)CCO1` the Activity (MV4-11 [1]) was 18.2%, the Activity (MV4-11 [2]) was 2.84% and the Activity (MM1.S [3]) was 17.65%. For the same compound, the Activity (MV4-11 [4]) was 37.6%, the viability at 0.08 µM (MV4-11 [5]) was 4.09% and the Activity [6] was “Non-Toxic”. The Activity (MM1.S [7]) was 21.59%, the Activity [8] was “Non-Toxic” and the viability at 0.16 µM (MM1.S [9]) was 13.8%. The Activity [10] was “Non-Toxic”.
